Measured values: ChEMBL document CHEMBL3739344, “A novel class of negative allosteric modulators of NMDA receptor function” (Bioorg Med Chem Lett, 2015)
Converted amounts (≈) assume the structure as drawn. The source made the active and inactive calls. The calls are words filed in the database; no cut-off is given here.

Assays:
[1] = system: Primary neuron; experiment: Neuroprotective activity in rat primary hippocampal neurons assessed as 100 uM NMDA and 30 uM glycine induced LDH release in media at 10 uM after 20 to 24 hrs by spectrophotometric analysis; format: functional, cell-based
Method in brief: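 Rat hippocampal neurons were cultured 7–10 days in vitro at 37 °C. They were challenged for 1 h in Mg2+-free medium with 100 µM NMDA plus 30 µM glycine, then returned to normal medium. LDH in the supernatant was read spectrophotometrically 20–24 h later and expressed relative to vehicle-treated cells. Triplicates from 6 independent experiments.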

[2] = target: Glutamate NMDA receptor; Grin1/Grin2a (Rattus norvegicus, UniProt P35439+Q00959); experiment: Negative allosteric modulation of rat GluN1a/GluN2A receptor expressed in Xenopus laevis oocytes assessed as suppression of 100 uM glutamate and 30 uM glycine glycine induced-current by voltage clamp recording method; format: cell-based
Method in brief: (§1)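 Rat GluN1-1a cRNA co-injected with GluN2A, 2B, 2C or 2D cRNA into Xenopus oocytes; expression 1–3 days at 16–19 °C. Two-electrode voltage clamp. Currents evoked by 100 µM glutamate plus 30 µM glycine, alone and then with rising inhibitor concentrations. […] 4–17 oocytes from ≥2 frogs.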

[3] = target: Glutamate NMDA receptor; Grin1/Grin2b (Rattus norvegicus, UniProt P35439+Q00960); experiment: Negative allosteric modulation of rat GluN1a/GluN2B receptor expressed in Xenopus laevis oocytes assessed as suppression of 100 uM glutamate and 30 uM glycine induced-current by voltage clamp recording method; format: cell-based; method in brief: as §1
[4] = target: Glutamate NMDA receptor; Grin1/Grin2c (Rattus norvegicus, UniProt P35439+Q00961); experiment: Negative allosteric modulation of rat GluN1a/GluN2C receptor expressed in Xenopus laevis oocytes assessed as suppression of 100 uM glutamate and 30 uM glycine induced-current by voltage clamp recording method; format: cell-based; method in brief: as §1
[5] = target: Ionotropic glutamate receptor NMDA 1/2D (Rattus norvegicus, UniProt P35439+Q62645); experiment: Negative allosteric modulation of rat GluN1a/GluN2D receptor expressed in Xenopus laevis oocytes assessed as suppression of 100 uM glutamate and 30 uM glycine induced-current by voltage clamp recording method; format: cell-based; method in brief: as §1
[6] = Solubility of compound in TEVC electrophysiological solution at 3.25 to 100 uM by nephelometric method; format: physicochemical
Method in brief: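 Nephelometry measuring forward light scattering of each compound at 3.25–100 µM in TEVC recording solution. Maximum solubility taken as the intersection point of a linear segmental regression. Mean of n = 2 in quadruplicate.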

[7] = target: T1, Glutamate NMDA receptor; Grin1/Grin2a (Rattus norvegicus) (UniProt P35439+Q00959); experiment: Negative allosteric modulation of rat GluN1a/GluN2A receptor expressed in Xenopus laevis oocytes assessed as suppression of 100 uM glutamate and 30 uM glycine induced-current at saturating compound level by voltage clamp recording method; format: cell-based; method in brief: as §1
[8] = target: T2, Glutamate NMDA receptor; Grin1/Grin2b (Rattus norvegicus) (UniProt P35439+Q00960); experiment: Negative allosteric modulation of rat GluN1a/GluN2B receptor expressed in Xenopus laevis oocytes assessed as suppression of 100 uM glutamate and 30 uM glycine induced-current at saturating compound level by voltage clamp recording method; format: cell-based; method in brief: as §1
[9] = target: T3, Glutamate NMDA receptor; Grin1/Grin2c (Rattus norvegicus) (UniProt P35439+Q00961); experiment: Negative allosteric modulation of rat GluN1a/GluN2C receptor expressed in Xenopus laevis oocytes assessed as suppression of 100 uM glutamate and 30 uM glycine induced-current at saturating compound level by voltage clamp recording method; format: cell-based; method in brief: as §1
[10] = target: T4, Ionotropic glutamate receptor NMDA 1/2D (Rattus norvegicus) (UniProt P35439+Q62645); experiment: Negative allosteric modulation of rat GluN1a/GluN2D receptor expressed in Xenopus laevis oocytes assessed as suppression of 100 uM glutamate and 30 uM glycine induced-current at saturating compound level by voltage clamp recording method; format: cell-based; method in brief: as §1
[11] = organism: Rattus norvegicus; experiment: Selectivity ratio of IC50 for rat GluN1a/GluN2A receptor expressed in Xenopus laevis oocytes to IC50 for rat GluN1a/GluN2D receptor expressed in Xenopus laevis oocytes; format: cell-based
[12] = target: T1, Glutamate NMDA receptor; Grin1/Grin2a (Rattus norvegicus); experiment: Negative allosteric modulation of rat GluN1a/GluN2A receptor expressed in Xenopus laevis oocytes assessed as suppression of 100 uM glutamate and 30 uM glycine induced-current at 30 uM by voltage clamp recording method; format: cell-based
[13] = target: T2, Glutamate NMDA receptor; Grin1/Grin2b (Rattus norvegicus); experiment: Negative allosteric modulation of rat GluN1a/GluN2B receptor expressed in Xenopus laevis oocytes assessed as suppression of 100 uM glutamate and 30 uM glycine induced-current at 30 uM by voltage clamp recording method; format: cell-based
[14] = target: T3, Glutamate NMDA receptor; Grin1/Grin2c (Rattus norvegicus); experiment: Negative allosteric modulation of rat GluN1a/GluN2C receptor expressed in Xenopus laevis oocytes assessed as suppression of 100 uM glutamate and 30 uM glycine at 30 uM glycine induced-current by voltage clamp recording method; format: cell-based
[15] = target: T4, Ionotropic glutamate receptor NMDA 1/2D (Rattus norvegicus); experiment: Negative allosteric modulation of rat GluN1a/GluN2D receptor expressed in Xenopus laevis oocytes assessed as suppression of 100 uM glutamate and 30 uM glycine at 30 uM glycine induced-current by voltage clamp recording method; format: cell-based

| Compound | Activity [1] | IC50 [2] | IC50 [3] | IC50 [4] | IC50 [5] | solubility kinetic [6] | inhibition [7] | inhibition [8] | inhibition [9] | inhibition [10] | Ratio IC50 [11] | inhibition [12] | inhibition [13] | inhibition [14] | inhibition [15] |
| --- | --- | --- | --- | --- | --- | --- | --- | --- | --- | --- | --- | --- | --- | --- | --- |
| C[C@]12N[C@H](Cc3ccccc31)c1ccccc12 | Active | – | – | – | – | – | – | – | – | – | – | – | – | – | – |
| COC(=O)c1c(NC(=O)CC2SC(N)=NC2=O)sc2c1CCCC2 (racemic) | – | 3.4 µM | 4.2 µM | 1 µM | 1.1 µM | 57 µM (≈ 20.9 µg/mL) | 81% | 86% | 88% | 86% | – | – | – | – | – |
| COC(=O)c1c(NC(=O)CC2SC(N)=NC2=O)sc2c1CCC(C)C2 (racemic) | – | 0.7 µM | 0.6 µM | 0.3 µM | 0.3 µM | 20 µM (≈ 7.63 µg/mL) | 80% | 74% | 95% | 94% | – | – | – | – | – |
| CCc1cc(C(=O)OC)c(NC(=O)CC2SC(N)=NC2=O)s1 (racemic) | – | 4.8 µM | 9.3 µM | 2.5 µM | 2.6 µM | – | 98% | 97% | 97% | 98% | – | – | – | – | – |
| CCOC(=O)c1c(NC(=O)CC2SC(=N)NC2=O)sc2c1CCC(F)(F)C2 (racemic) | – | 5.2 µM | 8 µM | 1.4 µM | 1.5 µM | 35 µM (≈ 14.6 µg/mL) | 84% | 74% | 75% | 65% | – | – | – | – | – |
| CCOC(=O)c1c(NC(=O)CC2SC(=N)NC2=O)sc2c1CCOC2 (racemic) | – | 3 µM | 5.6 µM | 2.9 µM | 2.1 µM | – | 74% | 69% | 59% | 41% | – | – | – | – | – |
| CCOC(=O)c1c(NC(=O)CC2SC(=N)NC2=O)sc2c1CCC(C)(C)C2 (racemic) | – | 16.1 µM | 9.2 µM | 9.3 µM | 8.8 µM | 37 µM (≈ 15.2 µg/mL) | 72% | 44% | 89% | 90% | – | – | – | – | – |
| CCc1c(C)sc(NC(=O)CC2SC(=N)NC2=O)c1C(=O)OC (racemic) | – | 26.8 µM | 43.8 µM | 6.7 µM | 9.1 µM | – | 79% | 77% | 85% | 82% | – | – | – | – | – |
| CCOC(=O)c1c(NC(=O)CC2SC(=N)NC2=O)sc2c1CCSC2 (racemic) | – | 6.2 µM | 12.2 µM | 0.8 µM | 0.8 µM | – | 82% | 78% | 88% | 84% | 7 | – | – | – | – |
| CCOC(=O)c1c(NC(=O)CC2SC(=N)NC2=O)sc2c1CCC(CC)C2 (racemic) | – | 3.4 µM | 2.2 µM | 0.9 µM | 1.5 µM | 73 µM (≈ 29.9 µg/mL) | 58% | 59% | 80% | 73% | – | – | – | – | – |
| CCOC(=O)c1cc(C)sc1NC(=O)CC1SC(=N)NC1=O (racemic) | – | 42.8 µM | 44.9 µM | 11.2 µM | 12.3 µM | – | 93% | 91% | 98% | 99% | – | – | – | – | – |
| CCOC(=O)c1cc(CC)sc1NC(=O)CC1SC(=N)NC1=O (racemic) | – | 6.2 µM | 9.7 µM | 3.7 µM | 2.6 µM | – | 96% | 96% | 97% | 94% | – | – | – | – | – |
| N#Cc1c(NC(=O)CC2SC(=N)NC2=O)sc2c1CCCC2 (racemic) | – | – | – | 2.9 µM | 4.3 µM | 36 µM (≈ 12 µg/mL) | – | – | 59% | 63% | – | – | – | – | – |
| CCOC(=O)c1c(NC(=O)CC2SC(=N)NC2=O)sc2c1CCCC2 (racemic) | – | 2.3 µM | 4.2 µM | 1.2 µM | 0.6 µM | 54 µM (≈ 20.6 µg/mL) | 61% | 35% | 53% | 41% | – | – | – | – | – |
| COC(=O)c1ccsc1NC(=O)CC1SC(=N)NC1=O (racemic) | – | – | – | 41 µM | 43.3 µM | – | – | – | 100% | 99% | – | < 25% | < 25% | – | – |
| COC(=O)c1c(NC(=O)CC2SC(=N)NC2=O)sc(C)c1C (racemic) | – | 22.3 µM | 28.2 µM | 9.7 µM | 10.4 µM | – | 88% | 63% | 88% | 94% | – | – | – | – | – |
| CCOC(=O)c1c(NC(=O)CC2SC(=N)NC2=O)sc(C)c1C (racemic) | – | 30.2 µM | – | 8.1 µM | 13 µM | – | 80% | – | 77% | 81% | – | – | < 25% | – | – |
| CCOC(=O)c1c(NC(=O)CC2NC(=O)NC2=O)sc2c1CCCC2 (racemic) | – | – | – | – | – | – | – | – | – | – | – | < 25% | < 25% | < 25% | < 25% |
| CCOC(=O)c1c(NC(=O)CC2S/C(=N\C)N(C)C2=O)sc2c1CCCC2 (racemic) | – | – | – | – | – | – | – | – | – | – | – | < 25% | < 25% | < 25% | < 25% |
| CCOC(=O)c1c(NC(=O)CC2SC(=O)NC2=O)sc2c1CCC2 (racemic) | – | – | – | – | – | – | – | – | – | – | – | < 25% | < 25% | < 25% | < 25% |
| CCOC(=O)c1c(NC(=O)CC2SC(=O)NC2=O)sc2c1CCCC2 (racemic) | – | – | – | – | – | – | – | – | – | – | – | < 25% | < 25% | < 25% | < 25% |
| COC(=O)c1c(NC(=O)CC2SC(N)=NC2=O)sc2c1CCC(C(C)(C)C)C2 (racemic) | – | – | – | – | – | – | – | – | – | – | – | < 25% | < 25% | < 25% | < 25% |
| N=C1NC(=O)C(CC(=O)Nc2sc3c(c2C(=O)O)CCCC3)S1 (racemic) | – | – | – | – | – | – | – | – | – | – | – | < 25% | < 25% | < 25% | < 25% |
